This passage reports IC50 and ILS results from ChEMBL document CHEMBL1122143, “Adriamycin analogues. Preparation and biological evaluation of some N-perfluoroacyl analogues of daunorubicin, adriamycin, and N-(trifluoroacetyl)adriamycin 14-valerate and their 9,10-anhydro derivatives” (1982).

What all share (format): functional
For assay [1], the system named is CCRF-CEM. Put plainly: Inhibitory activity against CCRF-CEM(human leukemic lymphoblastic) cells in culture. The settings on record: read-out: ID50 (the source's name). A digest of the protocol:
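Human leukemic lymphoblastic CCRF-CEM cells grown in culture with continuous drug exposure for 48 h; growth inhibition measured.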

For assay [2], the system named is Mus musculus. Put plainly: In vivo growth inhibitory activity was measured against murine P388 leukemia cells as Percent increase in life span at the dose of 50.0 mg/kg/day. A digest of the protocol: (§1)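 Murine P388 leukemia model: 10⁶ tumor cells inoculated ip on day 0. Compound given ip once daily on days 1-4 at the stated dose. Activity was expressed as percent increase in life span relative to untreated controls.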

The test system of assay [3] is Mus musculus. Description: In vivo growth inhibitory activity was measured against murine P388 leukemia cells as Percent increase in life span at the dose of 40.0 mg/kg/day. A digest of the protocol: as §1
Assay [4] relates to Mus musculus. Description: In vivo growth inhibitory activity was measured against murine P388 leukemia cells as Percent increase in life span at the dose of 2.0 mg/kg/day. The procedure, abridged: as §1
Assay [5] concerns Mus musculus. Description: In vivo growth inhibitory activity was measured against murine P388 leukemia cells as Percent increase in life span at the dose of 80.0 mg/kg/day. The procedure, abridged:
as §1

Assay [6] deals with Mus musculus. Description: In vivo growth inhibitory activity was measured against murine P388 leukemia cells as percent increase in life span at the dose of 40.0 mg/kg/day. The procedure, abridged:
as §1

Assay [7] deals with Mus musculus. Put plainly: In vivo growth inhibitory activity was measured against murine P388 leukemia cells as Percent increase in life span at the dose of 20.0 mg/kg/day. A digest of the protocol:
as §1

Assay [8] has as its system Mus musculus. Description: In vivo growth inhibitory activity was measured against murine P388 leukemia cells as Percent increase in life span at the dose of 4.0 mg/kg/day. The procedure, abridged: as §1

`CCCCC(=O)OCC(=O)C1=Cc2c(O)c3c(c(O)c2[C@@H](OC2CC(NC(=O)C(F)(F)C(F)(F)F)C(O)C(C)O2)C1)C(=O)c1c(OC)cccc1C3=O` (stereo partly drawn): in assay [1], the IC50 was 560 nM.
By ILS is commonly meant the gain in survival time of treated over control animals, in per cent. With `COc1cccc2c1C(=O)c1c(O)c3c(c(O)c1C2=O)C[C@@](O)(C(=O)CO)C[C@@H]3OC1CC(NC(=O)C(F)(F)C(F)(F)C(F)(F)F)C(O)C(C)O1` (stereo partly drawn), the IC50 in assay [1] came to 1490 nM. The ILS at 50 mg/kg/day in assay [2] is 54%.
In the case of `COc1cccc2c1C(=O)c1c(O)c3c(c(O)c1C2=O)C=C(C(C)=O)C[C@@H]3OC1CC(NC(=O)C(F)(F)C(F)(F)C(F)(F)F)C(O)C(C)O1` (stereo partly drawn), the IC50 in assay [1] is more than 13800 nM.
Take `COc1cccc2c1C(=O)c1c(O)c3c(c(O)c1C2=O)C=C(C(=O)CO)C[C@@H]3OC1CC(NC(=O)C(F)(F)C(F)(F)C(F)(F)F)C(O)C(C)O1` (stereo partly drawn): the IC50 in assay [1] is 7300 nM.
For the compound `COc1cccc2c1C(=O)c1c(O)c3c(c(O)c1C2=O)C[C@@](O)(C(C)=O)C[C@@H]3OC1CC(NC(=O)C(F)(F)C(F)(F)C(F)(F)F)C(O)C(C)O1` (stereo partly drawn), the IC50 in assay [1] was more than 1350 nM. This compound also showed an ILS at 40 mg/kg/day in assay [3] of 45%.
For `CCCCC(=O)OCC(=O)[C@]1(O)Cc2c(O)c3c(c(O)c2[C@@H](OC2CC(NC(=O)C(F)(F)C(F)(F)F)C(O)C(C)O2)C1)C(=O)c1c(OC)cccc1C3=O` (stereo partly drawn), in assay [1], the IC50 worked out at 1180 nM. This compound came in with an increase in life span (ILS) at 50 mg/kg/day in assay [2] of 0%.
Take `COc1cccc2c1C(=O)c1c(O)c3c(c(O)c1C2=O)C[C@@](O)(C(=O)CO)C[C@@H]3OC1CC(NC(=O)C(F)(F)C(F)(F)F)C(O)C(C)O1` (stereo partly drawn): the IC50 in assay [1] is 410 nM. The compound further gave an ILS at 50 mg/kg/day in assay [2] of 372%.
Take `COc1cccc2c1C(=O)c1c(O)c3c(c(O)c1C2=O)C=C(C(C)=O)C[C@@H]3OC1CC(NC(=O)C(F)(F)F)C(O)C(C)O1` (stereo partly drawn): in assay [3], the ILS at 40 mg/kg/day came to 45%.
Consider `CCCCC(=O)OCC(=O)C1=Cc2c(O)c3c(c(O)c2[C@@H](OC2CC(NC(=O)C(F)(F)F)C(O)C(C)O2)C1)C(=O)c1c(OC)cccc1C3=O` (stereo partly drawn), for which the IC50 in assay [1] worked out at 1190 nM. Besides, the ILS at 40 mg/kg/day in assay [3] came out at 27%.
For `COc1cccc2c1C(=O)c1c(O)c3c(c(O)c1C2=O)C[C@@](O)(C(C)=O)C[C@@H]3O[C@H]1C[C@H](N)[C@H](O)[C@H](C)O1` [DAUNORUBICIN], the IC50 in assay [1] was determined as 40 nM. For the same compound, in assay [4], the ILS at 2 mg/kg/day was found to be 91%.
For `COc1cccc2c1C(=O)c1c(O)c3c(c(O)c1C2=O)C[C@@](O)(C(C)=O)C[C@@H]3OC1CC(NC(=O)C(F)(F)F)C(O)C(C)O1` (stereo partly drawn), the IC50 in assay [1] turned out to be 270 nM. Also, the ILS at 80 mg/kg/day in assay [5] is 83%.
Turning to `COc1cccc2c1C(=O)c1c(O)c3c(c(O)c1C2=O)C[C@@](O)(C(C)=O)C[C@@H]3OC1CC(NC(=O)C(F)(F)C(F)(F)F)C(O)C(C)O1` (stereo partly drawn), the IC50 in assay [1] was found to be 1010 nM. For the same compound, in assay [2], the increase in life span (ILS) at 50 mg/kg/day is 27%.
On to `COc1cccc2c1C(=O)c1c(O)c3c(c(O)c1C2=O)C=C(C(=O)CO)C[C@@H]3OC1CC(NC(=O)C(F)(F)F)C(O)C(C)O1` (stereo partly drawn), for which the IC50 in assay [1] is 5790 nM. This compound showed an increase in lifespan (ILS) at 40 mg/kg/day in assay [6] of 63%.
Take `CCCCC(=O)OCC(=O)[C@]1(O)Cc2c(O)c3c(c(O)c2[C@@H](OC2CC(NC(=O)C(F)(F)F)C(O)C(C)O2)C1)C(=O)c1c(OC)cccc1C3=O` (stereo partly drawn): the IC50 in assay [1] stood at 240 nM. In assay [3], the ILS at 40 mg/kg/day was found to be 429%.
For the compound `COc1cccc2c1C(=O)c1c(O)c3c(c(O)c1C2=O)C=C(C(=O)CO)C[C@@H]3OC1CC(NC(=O)C(F)(F)C(F)(F)F)C(O)C(C)O1` (stereo partly drawn), in assay [1], the IC50 turned out to be 8410 nM.
Consider `CCCCC(=O)OCC(=O)[C@]1(O)Cc2c(O)c3c(c(O)c2[C@@H](OC2CC(NC(=O)C(F)(F)C(F)(F)C(F)(F)F)C(O)C(C)O2)C1)C(=O)c1c(OC)cccc1C3=O` (stereo partly drawn), for which the IC50 in assay [1] was more than 1140 nM. The compound also gave an increase in lifespan (ILS) at 50 mg/kg/day in assay [2] of 0%.
Consider `COc1cccc2c1C(=O)c1c(O)c3c(c(O)c1C2=O)C=C(C(C)=O)C[C@@H]3OC1CC(NC(=O)C(F)(F)C(F)(F)F)C(O)C(C)O1` (stereo partly drawn), for which the IC50 in assay [1] came out at 500 nM.
With `CCCCC(=O)OCC(=O)C1=Cc2c(O)c3c(c(O)c2[C@@H](OC2CC(NC(=O)C(F)(F)C(F)(F)C(F)(F)F)C(O)C(C)O2)C1)C(=O)c1c(OC)cccc1C3=O` (stereo partly drawn), the IC50 in assay [1] worked out at 2310 nM.
`COc1cccc2c1C(=O)c1c(O)c3c(c(O)c1C2=O)C[C@@](O)(C(=O)CO)C[C@@H]3OC1CC(NC(=O)C(F)(F)F)C(O)C(C)O1` (stereo partly drawn): the IC50 in assay [1] is 230 nM. Also, the increase in life span (ILS) at 20 mg/kg/day in assay [7] worked out at 481%.
On to `COc1cccc2c1C(=O)c1c(O)c3c(c(O)c1C2=O)C[C@@](O)(C(=O)CO)C[C@@H]3O[C@H]1C[C@H](N)[C@H](O)[C@H](C)O1` [DOXORUBICIN], for which the IC50 in assay [1] came to 66 nM. This compound showed an ILS at 4 mg/kg/day in assay [8] of 132%.
